Data on 25 compounds can be found in ChEMBL document CHEMBL4190364, “Design, synthesis and anti-HIV evaluation of novel diarylpyridine derivatives as potent HIV-1 NNRTIs” (Eur J Med Chem, 2017).

In data set [1] the test system is Human immunodeficiency virus 1. Put plainly: Antiviral activity against HIV1 3B infected in human MT4 cells assessed as inhibition of virus-induced cytopathogenicity by measuring virus-induced syncytium formation by MTT assay. It counts as functional, organism-based. The conditions noted are these: Human immunodeficiency virus 1, 3B. The method in brief:
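MT-4 cells, exponentially growing, spun 5 min at 220 g and resuspended at 6×10^5 cells/mL. Infected with virus stock at 100-300 CCID₅₀ (HIV-1 IIIB or HIV-2 ROD). Serial fivefold compound dilutions were tested in triplicate wells. Viability was read by MTT after 5 days at 540 and 690 nm, using the median OD of three wells.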
Background: Cytopathic effects are the visible damage that an infection or toxin causes in cultured cells.

Data set [2] concerns Human immunodeficiency virus 2. Put plainly: Antiviral activity against HIV2 ROD infected in human MT4 cells assessed as inhibition of virus-induced cytopathogenicity by measuring virus-induced syncytium formation by MTT assay. It counts as functional, organism-based. The conditions noted are these: Human immunodeficiency virus 2, ISOLATE ROD. In short, it runs like this: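 MT-4 cells, exponentially growing, spun 5 min at 220 g and resuspended at 6×10^5 cells/mL. Infected with virus stock at 100-300 CCID₅₀ (HIV-1 IIIB or HIV-2 ROD). Serial fivefold compound dilutions were tested in triplicate wells. Viability was read by MTT after 5 days at 540 and 690 nm, using the median OD of three wells. EC₅₀ was taken as 50% inhibition of virus-induced syncytium formation.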

The subject of data set [3] is Human immunodeficiency virus 1. Put plainly: Antiviral activity against HIV1 RES056 expressing reverse transcriptase K103N/Y181C double mutant infected in human MT4 cells assessed as inhibition of virus-induced cytopathogenicity by measuring virus-induced syncytium formation by MTT assay. The class given is functional, organism-based. Particulars: Human immunodeficiency virus 1, RES056, MT4. The method in brief:
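MT-4 cells (exponentially growing, spun 5 min at 220 g, resuspended at 6×10^5 cells/mL) infected with 100-300 CCID₅₀ virus; serial fivefold compound dilutions added at start, triplicate wells, mock-infected set in parallel. Viability read by MTT reduction at 540 and 690 nm after 5 days; median OD of three wells; EC₅₀ = concentration inhibiting virus-induced syncytium formation by 50%.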

Data set [4] can be described thus: Cytotoxicity in mock-infected human MT4 cells assessed as reduction in cell viability by MTT assay. It counts as cell-based. The method in brief: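 Mock-infected MT-4 cells were run in parallel with the infected series: 6×10^5 cells/mL, serial fivefold compound dilutions, triplicate wells. MTT viability was read 5 days later at 540/690 nm from the median OD of three wells. CC₅₀ is the concentration cutting OD540 of mock-infected controls by 50%.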
A general note: Tetrazolium assays rely on reduction of a dye to a coloured formazan, in cell work by metabolically active cells.

A short description of data set [5]: Selectivity index, ratio of CC50 for mock-infected human MT4 cells to EC50 for antiviral activity against HIV1 3B infected in human MT4 cells. The class given is toxicity, cell-based. The conditions noted are these: mock-infected (CC50) and HIV1 3B infected (EC50). The method in brief: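 SI is CC₅₀/EC₅₀. Both values come from parallel MTT readings on mock-infected and HIV-1 IIIB-infected (100-300 CCID₅₀) MT-4 cells, in triplicate wells with serial fivefold dilutions, read after 5 days.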

The target in data set [6] is Human immunodeficiency virus type 1 reverse transcriptase (Human immunodeficiency virus 1, UniProt Q72547). Put plainly: Inhibition of recombinant wild type HIV1 reverse transcriptase p66/p51 assessed as reduction in biotin-dUTP incorporation incubated for 40 mins using poly(rA) template and oligo(dT)16 primer by picogreen dye based spectrofluorometry.
For data set [7], the target named is Human immunodeficiency virus type 1 reverse transcriptase (Human immunodeficiency virus 1) (UniProt Q72547). Put plainly: Potency index, ratio of IC50 for nevirapine to IC50 for test compound for inhibition of recombinant wild type HIV1 reverse transcriptase p66/p51 incubated for 40 mins using poly(rA) template and oligo(dT)16 primer by picogreen dye based spectrofluorometry.

Data set [8] deals with Human immunodeficiency virus 1. Nature of the data set: Potency index, ratio of EC50 for nevirapine to EC50 for test compound for antiviral activity against HIV1 3B infected in human MT4 cells by MTT assay. It counts as functional.

In general, EC50 refers to the concentration giving half of the maximal effect. Broadly, the CC50 is the concentration giving 50% cytotoxicity. As a reminder, the IC50 is the concentration that inhibits the measured activity by half. On to `Cc1cc(Br)c(Oc2cnc(N)c(Nc3ccc(C#N)cc3)c2)c(Br)c1`, for which the concentration giving a half-maximal response (EC50) is 0.07 µM in data set [1], over 264 µM in data set [2] and over 264 µM in data set [3]. For the same compound, in data set [4], the 50% cytotoxic concentration (CC50) was over 264 µM. Moreover, in data set [5], the selectivity ratio was over 3800. Besides, the IC50 in data set [6] turned out to be 0.05 µM. In addition, the Ratio IC50 in data set [7] turned out to be 45.
Turning to `Cc1ccnc2c1NC(=O)c1cccnc1N2C1CC1` [NEVIRAPINE], in data set [3], the half-maximal effective concentration (EC50) was over 15 µM. Moreover, in data set [4], the CC50 was over 15 µM.
As for `O=C1Nc2ccc(Cl)cc2[C@@](C#CC2CC2)(C(F)(F)F)O1` [EFAVIRENZ], in data set [4], the CC50 was over 6.34 µM.
For `Cc1cccc(C)c1Oc1cnc(N)c(Nc2ccc(C#N)cc2)c1`, the EC50 is 0.6 µM in data set [1], over 378 µM in data set [2] and over 378 µM in data set [3]. In addition, the CC50 in data set [4] was over 378 µM. Further, in data set [5], the selectivity ratio was over 628. Also, the IC50 in data set [6] worked out at 0.91 µM.
Turning to `Cc1cccc(C)c1Oc1cnc([N+](=O)[O-])c(Nc2ccc(C#N)cc2)c1`, the results for the EC50 in data set [1], in data set [2] and in data set [3] were 2.03 µM, over 347 µM and over 347 µM, respectively. Besides, the CC50 in data set [4] is over 347 µM. Also, in data set [5], the selectivity ratio was over 171.
As for `Cc1cn([C@H]2C[C@H](N=[N+]=[N-])[C@@H](CO)O2)c(=O)[nH]c1=O` [ZIDOVUDINE], the EC50 in data set [1] is 0.006 µM. The CC50 in data set [4] is over 7.48 µM. Besides, in data set [5], the selectivity ratio was over 1290.
Take `Cc1cc(Br)cc(C)c1Oc1cnc(N)c(Nc2ccc(C#N)cc2)c1`: the EC50 in data set [1] was 0.84 µM; in data set [2], over 26.7 µM; in data set [3], over 26.7 µM. Further, in data set [4], the CC50 turned out to be 26.7 µM. Moreover, the selectivity ratio in data set [5] stood at 32. Also, the IC50 in data set [6] was determined as 0.26 µM.
For the compound `Cc1cc(C#N)cc(C)c1Oc1nc(Nc2ccc(C#N)cc2)nc(N)c1Br` [ETRAVIRINE], the CC50 in data set [4] was over 4.59 µM.
On to `COc1cccc(OC)c1Oc1cnc(N)c(Nc2ccc(C#N)cc2)c1`, for which the EC50 in data set [1] is 35.7 µM; in data set [2], over 345 µM; in data set [3], over 345 µM. Also, the CC50 in data set [4] is over 345 µM. Further, in data set [5], the selectivity ratio is over 10. In addition, in data set [6], the IC50 turned out to be 146 µM.
As to `Cc1cc(C)c(Nc2cnc([N+](=O)[O-])c(Nc3ccc(C#N)cc3)c2)c(C)c1`, the EC50 in data set [1] is 0.04 µM; in data set [2], over 168 µM; in data set [3], over 168 µM. The CC50 in data set [4] turned out to be 168 µM. The selectivity ratio in data set [5] was determined as 3960. Also, the IC50 in data set [6] came out at 0.65 µM. Also, the “Ratio EC50” value in data set [8] came to 6.
In the case of `N#Cc1ccc(Nc2cc(Oc3c(Cl)cc(Cl)cc3Cl)cnc2[N+](=O)[O-])cc1`, the EC50 in data set [1] is 0.31 µM; in data set [2], over 287 µM; in data set [3] it was over 287 µM. The cytotoxic concentration (CC50) in data set [4] is over 287 µM. Further, the selectivity ratio in data set [5] is over 924.
Consider `Cc1cc(C#N)cc(C)c1Oc1cnc([N+](=O)[O-])c(Nc2ccc(C#N)cc2)c1`, for which the EC50 was 4.12 µM in data set [1], over 324 µM in data set [2] and over 324 µM in data set [3]. The CC50 in data set [4] is over 324 µM. The selectivity ratio in data set [5] was over 79.
For the compound `N#Cc1ccc(Nc2cc(Oc3c(F)cc(F)cc3F)cnc2[N+](=O)[O-])cc1`, the EC50 in data set [1] is 1.01 µM; in data set [2] it was over 324 µM; in data set [3] it was over 324 µM. In data set [4], the CC50 is over 324 µM. Besides, in data set [5], the selectivity ratio is over 320.
For `Cc1cc(Br)c(Oc2cnc([N+](=O)[O-])c(Nc3ccc(C#N)cc3)c2)c(Br)c1`, the EC50 in data set [1] is 0.05 µM; in data set [2], over 84.3 µM; in data set [3], over 84.3 µM. In data set [4], the CC50 was determined as 84.3 µM. Moreover, the selectivity ratio in data set [5] amounted to 1680. Besides, the IC50 in data set [6] turned out to be 0.28 µM.
`Cc1cc(C)c(Oc2cnc([N+](=O)[O-])c(Nc3ccc(C#N)cc3)c2)c(C)c1`: the EC50 is 0.29 µM in data set [1], over 334 µM in data set [2] and over 334 µM in data set [3]. Moreover, in data set [4], the half-maximal cytotoxic concentration (CC50) was over 334 µM. Moreover, the selectivity ratio in data set [5] is over 1160.
With `N#Cc1ccc(Nc2cc(Oc3c(Br)cc(Br)cc3Br)cnc2N)cc1`, the EC50 in data set [1] is 0.5 µM; in data set [2] it was over 27.7 µM; in data set [3] it was over 27.7 µM. Further, in data set [4], the CC50 came to 27.7 µM. The selectivity ratio in data set [5] was found to be 55. Also, the IC50 in data set [6] was found to be 0.17 µM.
Take `Cc1cc(Cl)cc(C)c1Oc1cnc(N)c(Nc2ccc(C#N)cc2)c1`: the 50% effective concentration (EC50) in data set [1] is 0.37 µM; in data set [2], over 35.1 µM; in data set [3], over 35.1 µM. Also, the CC50 in data set [4] is 35.1 µM. Besides, in data set [5], the selectivity ratio was 95. The IC50 in data set [6] came out at 0.31 µM.
`Cc1cc(Br)cc(C)c1Oc1cnc([N+](=O)[O-])c(Nc2ccc(C#N)cc2)c1`: the 50% effective concentration (EC50) in data set [1] was 4.41 µM; in data set [2], over 285 µM; in data set [3] it was over 285 µM. Moreover, the CC50 in data set [4] was over 285 µM. The selectivity ratio in data set [5] was over 64.
Consider `N#Cc1ccc(Nc2cc(Oc3c(Br)cc(Br)cc3Br)cnc2[N+](=O)[O-])cc1`, for which the EC50 in data set [1] is 0.79 µM; in data set [2] it was over 220 µM; in data set [3], over 220 µM. The CC50 in data set [4] is over 220 µM. Also, the selectivity ratio in data set [5] is over 277.
`Cc1cc(C#N)cc(C)c1Oc1cnc(N)c(Nc2ccc(C#N)cc2)c1`: the EC50 was 0.07 µM in data set [1], over 39.5 µM in data set [2] and at least 11.5 µM in data set [3]. Besides, in data set [4], the CC50 came out at 39.5 µM. Moreover, in data set [5], the selectivity ratio is 577. In addition, the IC50 in data set [6] is 0.17 µM.
On to `N#Cc1ccc(Nc2cc(Oc3c(Cl)cc(Cl)cc3Cl)cnc2N)cc1`, for which the EC50 in data set [1] is 0.26 µM; in data set [2], at least 57.7 µM; in data set [3], over 179 µM. The CC50 in data set [4] was found to be 179 µM. Moreover, in data set [5], the selectivity ratio stood at 680. For the same compound, the IC50 in data set [6] is 0.16 µM.
As for `Cc1cccc(C)c1Nc1cnc([N+](=O)[O-])c(Nc2ccc(C#N)cc2)c1`, the EC50 in data set [1] was 1.06 µM; in data set [2] it was over 6.27 µM; in data set [3] it was over 6.27 µM. In data set [4], the CC50 turned out to be 6.27 µM. Besides, the selectivity ratio in data set [5] amounted to 6.
Consider `COc1cccc(OC)c1Oc1cnc([N+](=O)[O-])c(Nc2ccc(C#N)cc2)c1`, for which the EC50 in data set [1] and in data set [2] was over 319 µM throughout. The CC50 in data set [4] is over 319 µM.
With `Cc1cc(Cl)cc(C)c1Oc1cnc([N+](=O)[O-])c(Nc2ccc(C#N)cc2)c1`, the half-maximal effective concentration (EC50) is 1.41 µM in data set [1], over 317 µM in data set [2] and over 317 µM in data set [3]. Further, in data set [4], the CC50 is over 317 µM. Also, the selectivity ratio in data set [5] is over 171.
Consider `Cc1cc(C)c(Oc2cnc(N)c(Nc3ccc(C#N)cc3)c2)c(C)c1`, for which the concentration for a half-maximal effect (EC50) in data set [1] was 0.14 µM; in data set [2] it was over 32.1 µM; in data set [3] it was over 32.1 µM. Further, the CC50 in data set [4] was 32.1 µM. The selectivity ratio in data set [5] turned out to be 227. In addition, the IC50 in data set [6] came out at 0.09 µM.
